The list is not random: actives were taken first. Their share in the collection is about 3.5%.
HIV Rev-RRE inh = inhibitors of HIV-1 Rev-RRE RNA interaction; P05866; Rev peptide-RRE RNA binding, FRET; inhibition, % at 8 µM; 97,000 compounds, 0.79% hits;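 active = inhibition above the screen-wide mean plus 3 SD, cut at about 35% in these data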
Target sequence (P05866 whole entry, looked up): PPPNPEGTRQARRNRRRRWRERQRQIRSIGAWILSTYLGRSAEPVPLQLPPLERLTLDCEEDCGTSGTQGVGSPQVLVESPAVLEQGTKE
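Assay system: labelled RRE RNA duplex and labelled Rev peptide / Medium: HEPES pH 7.5 salt buffer with EDTA / Reagent: labelled Rev peptide / Schedule: 5 + 15 min at 25 °C / Signal: FRET, excitation 480 nm, emission 540 nm donor and 671 nm acceptor / Benchmarks: DMSO and neomycin B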
ERa coact inh = ER-alpha (human) coactivator binding inhibition. inhibition, % at 25.6 µM. 86,000 compounds, 1.7% hits. P03372. TR-FRET ER-alpha LBD / SRC-1 peptide, estradiol-bound; in the data active = inhibition above about 50%
Target sequence (P03372 whole entry, looked up, the tested form may be a part): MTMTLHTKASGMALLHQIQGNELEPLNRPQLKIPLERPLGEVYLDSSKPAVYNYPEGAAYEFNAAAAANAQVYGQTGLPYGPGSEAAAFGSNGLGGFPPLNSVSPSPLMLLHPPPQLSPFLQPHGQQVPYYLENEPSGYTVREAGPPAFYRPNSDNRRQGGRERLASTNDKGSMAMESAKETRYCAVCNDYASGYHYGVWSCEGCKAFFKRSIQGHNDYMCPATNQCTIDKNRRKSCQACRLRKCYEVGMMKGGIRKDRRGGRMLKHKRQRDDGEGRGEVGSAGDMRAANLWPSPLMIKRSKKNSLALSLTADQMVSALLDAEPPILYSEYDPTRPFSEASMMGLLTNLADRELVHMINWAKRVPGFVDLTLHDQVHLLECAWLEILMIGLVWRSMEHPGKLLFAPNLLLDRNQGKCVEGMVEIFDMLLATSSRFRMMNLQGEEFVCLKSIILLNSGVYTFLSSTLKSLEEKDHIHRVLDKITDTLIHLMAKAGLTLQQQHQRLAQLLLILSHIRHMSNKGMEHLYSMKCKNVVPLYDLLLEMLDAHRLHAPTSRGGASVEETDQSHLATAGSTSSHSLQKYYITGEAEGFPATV
ERa SRC1 pot = enhances coactivator binding to human estrogen receptor alpha; P03372; TR-FRET ERalpha-LBD/SRC-Cy5 coactivator binding, 2 h; 100 = basal binding, no effect; coactivator binding (% of control), % at 25.6 µM; 86,000 compounds, 1.3% hits; in the data active = activity above about 200%;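 also: binding measured in presence of low estradiol as agonist stimulus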
sEH activator = soluble epoxide hydrolase (human) activation; activation, % at 2 µM; P34913; purified human sEH enzymatic activity, activator screen; 91,000 compounds, 0.04% hits; in the data active = activation above about 37%
sEH inh = soluble epoxide hydrolase (human) inhibition; P34913; recombinant human sEH enzymatic activity assay; inhibition, % at 2 µM; 91,000 compounds, 0.34% hits; AID 707; in the data active = inhibition above about 80%
ERb SRC1 inh = blocks coactivator binding to human estrogen receptor beta | inhibition, % at 25.6 µM | TR-FRET ER-beta LBD / SRC1-Cy5 peptide binding; receptor agonist-loaded with 1 µM estradiol | 86,000 compounds, 1.3% hits;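 active = compounds whose percent inhibition of the receptor-coactivator binding signal exceeds about 50% in the single-dose screen, limit read from the data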
Large screens that a line does not name were inactive; [ ] = remark or other dose.

CCCCC(CC)Cn1c2nc3ccccc3nc2c2c(=N)oc(C)nc21 (configuration not stated)	HIV Rev-RRE inh 37, ERa SRC1 pot 267[fluorescence artefact?]
Cc1noc(C(=O)Nc2sc3c(c2C#N)CCC3)c1Cl	none (no result: sEH activator, sEH inh)
NNC(=O)c1cccc(COc2cccc(Br)c2)c1	sEH inh 82 (no result: ERa coact inh, ERa SRC1 pot, ERb SRC1 inh)
N#Cc1cc2c(nc1SCc1cccnc1)CCC2	none
CN1CCc2c(sc3c2C(=O)NC(c2ccccn2)N3)C1 (configuration not stated)	HIV Rev-RRE inh 43
CN1CCN(C(=O)c2cc(-c3ccco3)on2)CC1	none
c1coc(-c2nnc3sc(Cc4cccs4)nn23)c1	ERa coact inh 87[fluorescence artefact?], ERb SRC1 inh 67
O=C(O)c1ccc2c(c1)OCCO2	ERa coact inh 77.1[fluorescence artefact?]
Cc1cccc2cc(C#N)c(SCC(=O)N3CCC(C)CC3)nc12	ERa SRC1 pot 216.9[fluorescence artefact?]
NC(=O)c1ccc(NC(=O)CCCN2C(=O)c3ccccc3C2=O)cc1	none
Cc1ccc(NC(=O)CSc2nnc(Cn3c(=O)sc4ccccc43)n2C)cc1Cl	ERa SRC1 pot 360 (no result: HIV Rev-RRE inh, sEH activator, sEH inh)
CCc1ccc(-n2nc3ccc(NC(=O)c4ccc5c(c4)OCO5)cc3n2)cc1	ERa SRC1 pot 362[fluorescence artefact?]
CCCSc1nc(C)c(-c2csc(C(C#N)=C3CCCC3)n2)cc1C#N	ERa coact inh 68.7
CCOc1ccc(N(CC(=O)N2CCc3ccccc32)S(=O)(=O)c2c(C)noc2C)cc1	none
CC(=O)c1ccc(NS(=O)(=O)c2ccc(CC(C)C)cc2)cc1	none
Cc1ccc(-n2c3c(cc(C(=O)NCc4ccco4)c2=O)C(=O)CC(C)(C)C3)cc1	none (no result: HIV Rev-RRE inh, sEH activator, sEH inh)
CCOC(=O)c1cc2ccccc2n1CCN(CC)CC	ERa coact inh 52.0
Nc1ncnc(Nc2ccccc2C(F)(F)F)n1	ERa SRC1 pot 666[fluorescence artefact?]
CC(C)NC(=O)CCNC(=O)c1ccc(F)cc1	none (no result: sEH activator, sEH inh)
Brc1ccc(C2=Nn3c(nnc3-c3ccncc3)SC2)cc1	none
CCN1C(=O)/C(=C/c2ccc(C)s2)NC1=S	none
CCOC(=O)c1ccc(NC(=O)CSc2nnc(-c3cccs3)n2CC)cc1	ERa SRC1 pot 384[fluorescence artefact?]
Cc1ccc(S(=O)(=O)Cc2ccc(C(=O)N3CCN(c4ccc(F)cc4)CC3)o2)cc1	none
CC(C)(C)NC(=O)COc1ccc(CNn2nnnc2N)cc1	none
CCc1ccc(NC(=O)CSc2nnc(-c3cccs3)n2CC)cc1	none
NC(=O)c1c(-c2cccs2)csc1N	none
Cc1cccc(NC(=O)C2CCN(S(=O)(=O)c3c(C)nn(C)c3C)CC2)n1	ERb SRC1 inh 57 (no result: HIV Rev-RRE inh, sEH activator, sEH inh)
COc1cc(C2C(C#N)=C(N)OC3=C2C(=O)CC(C)(C)C3)c([N+](=O)[O-])cc1OC (configuration not stated)	HIV Rev-RRE inh 49 (no result: ERa coact inh, ERa SRC1 pot, ERb SRC1 inh)
C=C(C)CSc1nc2c(cc1C#N)CCC2	ERb SRC1 inh 99.2[fluorescence artefact?] (no result: sEH activator, sEH inh)
Cc1ccc(S(=O)(=O)Cc2ccc(C(=O)O)o2)cc1	ERa coact inh 69, ERb SRC1 inh 76
COCCNC(=O)c1c(CSc2ccc(F)cc2)noc1C(=O)NCc1ccccc1	none (no result: ERa coact inh, ERa SRC1 pot, ERb SRC1 inh)
CCn1c2ccccc2c2cc(NC(=O)c3cc(OC)c(OC)c(OC)c3)ccc21	none (no result: ERa coact inh, ERa SRC1 pot, ERb SRC1 inh)
O=C1c2ccccc2C(Nc2ccc(F)cc2F)N1CCN1CCOCC1 (configuration not stated)	none
Cc1ccccc1NC(=O)Cn1nnc(-c2ccc(N3CCOCC3)cc2)n1	none
CCCCCNC(CC(=O)Nc1ccc(OC)cc1)C(=O)O (configuration not stated)	ERa SRC1 pot 787.8[fluorescence artefact?] (no result: HIV Rev-RRE inh, sEH activator, sEH inh)
Cc1nnc2sc(-c3cccc(NC(=O)c4ccc(-c5cccc(Cl)c5)o4)c3)nn12	none
Cc1cc(-c2ccco2)n2c(nc3ccccc32)c1C#N	HIV Rev-RRE inh 47.0 (no result: ERa coact inh, ERa SRC1 pot, ERb SRC1 inh)
O=c1[nH]c2c(s1)C(c1ccc(O)cc1)C1C3CCC(C3)C1S2 (configuration not stated)	ERa coact inh 70
COc1cc(OC)cc(-n2nnnc2SCC(=O)NCc2ccc3c(c2)OCO3)c1	none
COC(=O)c1sc(NC(=O)CSc2nc3cccnc3n2C2CCCCC2)nc1C	ERa coact inh 72.2[fluorescence artefact?], ERb SRC1 inh 61.3[fluorescence artefact?]
Cc1cccc(CN2C(=O)N/C(=C/c3ccc(C)s3)C2=O)c1	HIV Rev-RRE inh 58 (no result: ERa coact inh, ERa SRC1 pot, ERb SRC1 inh)
COc1ccc(-n2c(SCCC#N)nnc2-c2cc(Cl)ccc2OC)cc1Cl	ERa SRC1 pot 399[fluorescence artefact?]
Clc1ccc(-c2nnc3sc(Cc4cccs4)nn23)c(Cl)c1	none (no result: sEH activator, sEH inh)
COc1ccc(N(CC(=O)Nc2ccccc2C(=O)NCc2ccco2)S(C)(=O)=O)cc1	none
O=C(CSc1nccn1Cc1ccccc1)NCc1ccccc1	none
O=C(Nc1ccc2nn(-c3ccccc3)nc2c1)c1ccc2c(c1)OCCO2	none
CN(Cc1cnn(C)c1)C(=O)c1cc2ccccc2oc1=O	none
O=C(CSCC(=O)N1CCCCC1)OCC(=O)c1c[nH]c2ccccc12	none
C=CCn1nnnc1SCC(=O)Nc1cccc(OC)c1	none (no result: HIV Rev-RRE inh, sEH activator, sEH inh)
CC(C)c1ccc(S(=O)(=O)c2n[nH]n3c2nc(=O)c2ccccc23)cc1	none
O=S(=O)(c1cccc(-c2cn3cccnc3n2)c1)N1CCCCCC1	ERa coact inh 58
CCOC(=O)c1c(C)oc2c1c(C(c1cccnc1)N1CCCCC1)c(O)c1ccccc12 (configuration not stated)	ERa coact inh 68, ERb SRC1 inh 67
N#C/C(=C(/O)COC(=O)c1ccc2c(c1)OCCO2)c1nc2ccccc2[nH]1	none
Cc1noc(C)c1COc1cccc(C(=O)NCc2ccccc2Cl)c1	sEH inh 86
O=C(Nc1nccs1)c1cc2c(s1)-c1ccccc1OC2	none (no result: ERa coact inh, ERa SRC1 pot, sEH activator, sEH inh, ERb SRC1 inh)
Cc1ccc(-c2nnc(Nc3ccccc3)c3ccccc23)cc1S(=O)(=O)NCC1CCCO1 (configuration not stated)	none (no result: ERa coact inh, ERa SRC1 pot, ERb SRC1 inh)
CCCCOC(=O)CSc1nc(N)c(C#N)c(-c2ccc(OC)cc2)c1C#N	ERa coact inh 61[fluorescence artefact?], ERa SRC1 pot 240[fluorescence artefact?] (no result: sEH activator, sEH inh)
COC(=O)C1=C(C)N=c2s/c(=C/c3cccs3)c(=O)n2C1c1cccs1 (configuration not stated)	none (no result: sEH activator, sEH inh)
CCOC(=O)c1cc(OC(=O)c2ccccc2OC)n(-c2ccccc2)n1	ERa coact inh 74.3[fluorescence artefact?]
Cc1occc1C(=O)Nc1ccccc1NC(=O)c1ccoc1C	ERa coact inh 58, ERb SRC1 inh 55
CC(=O)NCCOC(=O)Nc1ccncc1	ERa coact inh 55.3
NC(=O)Cc1c[nH]c2cccc(O)c12	ERa coact inh 73[fluorescence artefact?], ERb SRC1 inh 93[fluorescence artefact?] (no result: HIV Rev-RRE inh, sEH activator, sEH inh)
